ChEMBL document CHEMBL2346575, “Potential CRF1R PET imaging agents: 1-fluoroalkylsubstituted 5-halo-3-(arylamino)pyrazin-2(1H)-ones” (Bioorg Med Chem Lett, 2013)

Key:
[1] = Lipophilicity, log D of the compound in octanol-phosphate buffer at pH 7.4 after 30 to 40 mins by shake flask method; assay type: physicochemical
Procedure, shortened: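 Phosphate buffer (25 mM, pH ~7.4) and octanol were pre-saturated overnight. Sample (1.0 mg) in 1 mL octanol added to 50 mL octanol-saturated buffer, shaken hard 30–40 min, then left until the layers separated. Each phase analyzed twice by HPLC.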

[2] = biological target: T1, Corticotropin-releasing factor receptor 1 (Rattus norvegicus, UniProt P35353); assay: Displacement of [125I]-o-CRF from CRF1 receptor in rat frontal cortex homogenate after 2 hrs by gamma counting; assay type: tissue-based
T1 sequence (P35353 whole entry): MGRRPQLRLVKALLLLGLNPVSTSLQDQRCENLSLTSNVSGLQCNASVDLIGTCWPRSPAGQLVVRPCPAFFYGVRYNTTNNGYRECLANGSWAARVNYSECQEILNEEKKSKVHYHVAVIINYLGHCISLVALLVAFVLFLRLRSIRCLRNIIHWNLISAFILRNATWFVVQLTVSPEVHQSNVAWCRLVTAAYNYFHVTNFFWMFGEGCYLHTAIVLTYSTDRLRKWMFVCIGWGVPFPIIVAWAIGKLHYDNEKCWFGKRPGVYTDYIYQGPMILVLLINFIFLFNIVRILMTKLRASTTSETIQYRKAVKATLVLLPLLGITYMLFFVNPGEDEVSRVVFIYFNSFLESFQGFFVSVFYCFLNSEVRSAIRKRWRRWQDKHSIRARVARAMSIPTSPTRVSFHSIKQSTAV
Procedure, shortened: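 Rat frontal cortex, thawed in 50 mM HEPES (pH 7.0 at 23 °C) with 10 mM MgCl2, 2 mM EGTA and protease inhibitors, then homogenized, spun twice at 32,000×g for 30 min and stored at -70 °C. Membranes (25 µg/well) incubated with 150 pM 125I-o-CRF and test drug, 2 h at 21 °C. Filtered on PEI-treated GF/B, washed with cold PBS/0.01% Triton X-100. Nonspecific binding with 1 µM DMP696.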

[3] = Metabolic stability in baboon after 9 mins; assay type: ADME, organism-based, Papio; details: in vivo, read-out: Stability
[4] = Drug uptake in rat pituitary gland; assay type: ADME, tissue-based; details: in vivo
[5] = Metabolic stability in baboon after 13 mins; assay type: ADME, organism-based, Papio; details: in vivo, read-out: Stability
Cerebellum = assay: Drug uptake in rat cerebellum after 30 mins; assay type: ADME, tissue-based; details: in vivo, 0.5 h
Cortex = assay: Drug uptake in rat cortex after 30 mins; assay type: ADME, tissue-based; details: in vivo, 0.5 h

N#Cc1cc(F)c(Nc2nc(Cl)cn([C@@H](COCCF)C3CC3)c2=O)cc1F
logD [1]: 4.6
IC50 [2]: > 1000 nM

CCCN(CCC)c1cc(C)nc2c(-c3ccc(N(C)[11CH3])nc3)c(C)nn12
remaining at 0.15 h [3]: 50%

COc1cc(Cl)c(Nc2nc(Br)cn([C@@H](COCCF)C3CC3)c2=O)c(Cl)c1
logD [1]: 4.1
IC50 [2]: 0.46 nM

COc1nc(Cl)nc(C)c1Nc1nc(Cl)cn([C@@H](COCCF)C2CC2)c1=O
logD [1]: 3.3
IC50 [2]: 19 nM

Cc1cc(C#N)cc(C)c1Nc1nc(Cl)cn([C@@H](COCCF)C2CC2)c1=O
logD [1]: 3.4
IC50 [2]: 7.4 nM

COc1cc(Cl)c(Nc2nc(Cl)cn([C@@H](COCCF)C3CC3)c2=O)c(Cl)c1
logD [1]: 4
IC50 [2]: 0.6 nM

Cc1cc(C#N)cc(Cl)c1Nc1nc(Cl)cn([C@@H](COCCF)C2CC2)c1=O
logD [1]: 3.7
IC50 [2]: 4.5 nM

COc1cc(C)c(Nc2nc(C)cn([C@@H](CF)C3CC3)c2=O)cc1C
logD [1]: 4.2
IC50 [2]: 0.61 nM

COc1cc(C)c(Nc2nc(Cl)cn([C@@H](COCCF)C3CC3)c2=O)cc1C
logD [1]: 4.6
IC50 [2]: 0.46 nM

CCN(CCCC[18F])c1nc(C)nc2c1c(C)cn2-c1c(C)cc(C)cc1C [[18F]FBPPA]
Drug uptake [4]: 5.59%

COc1nc(C)c(Nc2nc(C)cn([C@@H](CF)C3CC3)c2=O)cc1C
logD [1]: 4.1
IC50 [2]: 4.7 nM

COc1nc(Cl)nc(C)c1Nc1nc(Br)cn([C@@H](COCCF)C2CC2)c1=O
logD [1]: 3.4
IC50 [2]: 14 nM

N#Cc1cc(Cl)c(Nc2nc(Cl)cn([C@@H](COCCF)C3CC3)c2=O)c(Cl)c1
logD [1]: 3.6
IC50 [2]: 5 nM

COCCN(CCO[11CH3])c1cc(C)nc2c(-c3ccc(N(C)C)nc3)c(C)nn12 [[11C]DMP696]
remaining at 13 min [5]: 50%

COc1cc(Cl)c2c(c1)CCN2c1nc(Cl)cn([C@@H](COCCF)C2CC2)c1=O
logD [1]: 4
IC50 [2]: 3.2 nM

COc1cc(Cl)c(Nc2nc(C#N)cn([C@@H](COCCF)C3CC3)c2=O)c(Cl)c1
logD [1]: 3.4
IC50 [2]: 7.7 nM

COc1nc(C)c(Nc2nc(Cl)cn(C(CCF)C3CC3)c2=O)c(OC)n1 (racemic)
logD [1]: 2.9
IC50 [2]: 53 nM

COCCN(CCOC)c1nc(C)nc2c(-c3ccc([76Br])cc3Cl)c(C)nn12
Drug uptake (Cerebellum): 0.29 % ID/g
Drug uptake (Cortex): 0.32 % ID/g

COc1cc(C)c(Nc2nc(Cl)cn([C@@H](CF)C3CC3)c2=O)cc1C
logD [1]: 4.5
IC50 [2]: 1.1 nM
